Reference: ChEMBL document CHEMBL1148584, “Effect of polyamine homologation on the transport and biological properties of heterocyclic amidines” (J Med Chem, 2006)

Key:
[1] = Selectivity for uptake in CHO cell line over CHO-MG cell line at 5 uM; assay type: functional, Cricetulus griseus
Summary of the method: (§1)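 Ratio of intracellular conjugate level in CHO over CHO-MG cells. Both lines were exposed to conjugate 24 h after seeding at 2 × 10⁵ cells/mL, for 24 h with 2 mM aminoguanidine in the medium. Levels were measured by ion-pair HPLC of perchloric extracts and normalised to protein (nmol/mg).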

L1210 [2] = assay: Intracellular level of spermine in L1210 cells in the presence of DFMO at 10 uM; assay type: functional, cell-based; conditions: Mus musculus
Summary of the method: (§2)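 L1210 cells in RPMI 1640/10% FCS with 2 mM aminoguanidine, seeded at 4 × 10⁴ cells/mL. Conjugate, with or without 5 mM DFMO, added at seeding; cells cultured 48 h, washed in cold NaCl, and extracted with 0.2 N HClO₄. Conjugate and free putrescine, spermidine and spermine quantified by ion-pair HPLC (UV 254 nm, fluorescence ex 345/em 455 nm); normalised to protein. Student's t-test, p<0.05.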

CHO [3] = assay: Cellular uptake in CHO cells at 10 uM; assay type: ADME, cell-based, Cricetulus griseus; conditions: chinese hamster
Summary of the method: (§3)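 CHO (RPMI 1640, 10% FCS, 2 mM aminoguanidine) and CHO-MG (plus L-proline) cells seeded at 2 × 10⁵ cells/mL. Conjugate added 24 h after seeding and cells harvested 24 h later, then washed in cold 0.14 M NaCl and sonicated in 0.2 N HClO₄. Supernatant analysed by ion-pair reversed-phase HPLC (n-octanesulfonate), expressed as nmol/mg protein; mean ± SD of three determinations.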

Phosphodiesterase 1 = Phosphodiesterase 1 (Bos taurus, UniProt Q01061+P14100); assay: Inhibition of bovine calmodulin-activated cAMP dependent phosphodiesterase; assay type: protein assay
Summary of the method: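 Crude bovine heart PDE preparation containing calmodulin and Ca²⁺ (0.2 milliunit). Incubated 20 min at 37 °C with 0.1 mM [8-³H]cAMP and graded drug concentrations in 30 mM Tris-HCl, 3 mM MgSO₄, 0.6 mM AMP. Stopped with ZnSO₄; Ba(OH)₂ precipitated AMP with BaSO₄; supernatant radioactivity counted. IC50 is the concentration giving 50% inhibition.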

L1210 [4] = assay: Intracellular level of spermidine in L1210 cells in the absence of DFMO at 10 uM; assay type: functional, cell-based; conditions: Mus musculus; summary of the method: as §2
L1210 [5] = assay: Intracellular level of conjugate in L1210 cells in the presence of DFMO at 10 uM; assay type: functional, cell-based; conditions: Mus musculus; summary of the method: as §2
L1210 [6] = assay: Intracellular level of spermidine in L1210 cells in the presence of DFMO at 10 uM; assay type: functional, cell-based; conditions: Mus musculus; summary of the method: as §2
L1210 [7] = assay: Intracellular level of spermine in L1210 cells in the absence of DFMO at 10 uM; assay type: functional, cell-based; conditions: Mus musculus; summary of the method: as §2
L1210 [8] = assay: Intracellular level of putrescine in L1210 cells in the absence of DFMO at 10 uM; assay type: functional, cell-based; conditions: Mus musculus; summary of the method: as §2
L1210 [9] = assay: Intracellular level of conjugate in L1210 cells in the absence of DFMO at 10 uM; assay type: functional, cell-based; conditions: Mus musculus; summary of the method: as §2
CHO-MG [10] = assay: Cellular uptake in CHO-MG cells at 10 uM; assay type: ADME, cell-based, Cricetulus griseus; conditions: chinese hamster; summary of the method: as §3
CHO [11] = assay: Cellular uptake in CHO cells at 5 uM; assay type: ADME, cell-based, Cricetulus griseus; conditions: chinese hamster; summary of the method: as §3
CHO-MG [12] = assay: Selectivity for uptake in CHO cell line over CHO-MG cell line at 10 uM; assay type: functional, cell-based; conditions: Cricetulus griseus; summary of the method: as §1
CHO-MG [13] = assay: Cellular uptake in CHO-MG cells at 5 uM; assay type: ADME, cell-based, Cricetulus griseus; conditions: chinese hamster; summary of the method: as §3

Row | SMILES | Selectivity ratio [1] | Drug uptake (L1210 [2]) [nmol/mg] | Drug uptake (CHO [3]) [nmol/mg] | IC50 (Phosphodiesterase 1) [µM] | Drug uptake (L1210 [4]) [nmol/mg] | Drug uptake (L1210 [5]) [nmol/mg] | Drug uptake (L1210 [6]) [nmol/mg] | Drug uptake (L1210 [7]) [nmol/mg] | Drug uptake (L1210 [8]) [nmol/mg] | Drug uptake (L1210 [9]) [nmol/mg] | Drug uptake (CHO-MG [10]) [nmol/mg] | Drug uptake (CHO [11]) [nmol/mg] | Ratio (CHO-MG [12]) | Drug uptake (CHO-MG [13]) [nmol/mg]
1 | NCCCNCCCCNCCCNC1=Nc2ccccc2CC1 | 1 | 13.9 | 0.029 | > 500 | 8.1 | 2.4 | 4.2 | 13.9 | 0.33 | 1.5 | 0.022 | 0.029 | 1.3 | 0.029
2 | NCCCCNC1=Nc2ccccc2CC1 | 4.6 | 16.5 | 2.1 | > 500 | 21 | 0.34 | 0.94 | 12.5 | 1.8 | 0.26 | 0.37 | 1.2 | 5.7 | 0.26
